ChEMBL document CHEMBL4033643, “Synthesis and in vitro antitumour activity of crassalactone D, its stereoisomers and novel cinnamic ester derivatives” (Eur J Med Chem, 2017)
The source made the active and inactive calls. No cut-off for these calls is given here.

Legend:
K562 [1] = assay: Cell cycle arrest in human K562 cells assessed as accumulation at sub G1 phase at IC50 after 72 hrs by propidium iodide staining based flow cytometry (reference value: 1.48%); format: functional
K562 [2] = assay: Induction of apoptosis in human K562 cells assessed as total viable cells by Annexin V-FITC/propidium iodide staining based flow cytometry (reference value: 92.45%); format: functional
K562 [3] = assay: Induction of apoptosis in human K562 cells assessed as gated necrotic cells by Annexin V-FITC/propidium iodide staining based flow cytometry (reference value: 0.24%); format: functional
K562 [4] = assay: Cell cycle arrest in human K562 cells assessed as accumulation at S phase at IC50 after 72 hrs by propidium iodide staining based flow cytometry (reference value: 41.03%); format: functional
HeLa = assay: Cytotoxicity against human HeLa cells assessed as reduction in cell viability after 72 hrs by MTT assay; format: functional, cell-based
K562 [5] = assay: Cell cycle arrest in human K562 cells assessed as total cell levels at M4 phase at IC50 after 72 hrs by propidium iodide staining based flow cytometry (reference value: 0.50%); format: functional
MDA-MB-231 = assay: Cytotoxicity against human MDA-MB-231 cells assessed as reduction in cell viability after 72 hrs by MTT assay; format: functional, cell-based; settings: MDA-MB-231, 72 h
A549 = assay: Cytotoxicity against human A549 cells assessed as reduction in cell viability after 72 hrs by MTT assay; format: functional, cell-based; settings: A549, 72 h
HL-60 = assay: Cytotoxicity against human HL60 cells assessed as reduction in cell viability after 72 hrs by MTT assay; format: functional, cell-based; settings: HL-60, 72 h
K562 [6] = assay: Induction of apoptosis in human K562 cells assessed as gated viable cells by Annexin V-FITC/propidium iodide staining based flow cytometry (reference value: 95.78%); format: functional
MCF7 = assay: Cytotoxicity against human MCF7 cells assessed as reduction in cell viability after 72 hrs by MTT assay; format: functional, cell-based; settings: MCF7, 72 h
K562 [7] = assay: Induction of apoptosis in human K562 cells assessed as increase in cleaved PARP expression level by Western blot analysis; format: functional, cell-based
Summary of the method: (§1)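 Western blot of treated K562 cells for Bcl-2, Bax, activated caspase 3 and cleaved PARP (85 kDa fragment). Blots developed by ECL, with band expression quantified by densitometry against an untreated control sample.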

K562 [8] = assay: Induction of apoptosis in human K562 cells assessed as total necrotic cells by Annexin V-FITC/propidium iodide staining based flow cytometry (reference value: 0.23%); format: functional
K562 [9] = assay: Induction of apoptosis in human K562 cells assessed as increase in caspase 3 expression level by Western blot analysis; format: functional, cell-based; summary of the method: as §1
MRC5 = assay: Cytotoxicity against human MRC5 cells assessed as reduction in cell viability after 72 hrs by MTT assay; format: cell-based; settings: MRC5, 72 h
K562 [10] = assay: Cell cycle arrest in human K562 cells assessed as accumulation at G0/G1 phase at IC50 after 72 hrs by propidium iodide staining based flow cytometry (reference value: 38.48%); format: functional
K562 [11] = assay: Induction of apoptosis in human K562 cells assessed as increase in Bax expression level by Western blot analysis; format: functional, cell-based; summary of the method: as §1
K562 [12] = assay: Cell cycle arrest in human K562 cells assessed as total cell levels at G0/G1 phase at IC50 after 72 hrs by propidium iodide staining based flow cytometry (reference value: 39.97%); format: functional
K562 [13] = assay: Induction of apoptosis in human K562 cells assessed as gated late apoptotic cells by Annexin V-FITC/propidium iodide staining based flow cytometry (reference value: 0.88%); format: functional
K562 [14] = assay: Induction of apoptosis in human K562 cells assessed as decrease in Bcl-2 expression level by Western blot analysis; format: functional, cell-based; summary of the method: as §1
K562 [15] = assay: Cytotoxicity against human K562 cells assessed as reduction in cell viability after 72 hrs by MTT assay; format: functional, cell-based; settings: K562, 72 h
K562 [16] = assay: Induction of apoptosis in human K562 cells assessed as gated early apoptotic cells by Annexin V-FITC/propidium iodide staining based flow cytometry (reference value: 3.18%); format: functional
K562 [17] = assay: Cell cycle arrest in human K562 cells assessed as total cell levels at G2/M phase at IC50 after 72 hrs by propidium iodide staining based flow cytometry (reference value: 14.31%); format: functional
K562 [18] = assay: Induction of apoptosis in human K562 cells assessed as specific necrosis by Annexin V-FITC/propidium iodide staining based flow cytometry; format: functional; set-up: concentration or dose not given beside the values
K562 [19] = assay: Induction of apoptosis in human K562 cells assessed as total late apoptotic cells by Annexin V-FITC/propidium iodide staining based flow cytometry (reference value: 0.77%); format: functional
K562 [20] = assay: Induction of apoptosis in human K562 cells assessed as specific apoptosis by Annexin V-FITC/propidium iodide staining based flow cytometry; format: functional; set-up: concentration or dose not given beside the values
K562 [21] = assay: Cell cycle arrest in human K562 cells assessed as accumulation at G2/M phase at IC50 after 72 hrs by propidium iodide staining based flow cytometry (reference value: 19.01%); format: functional
Jurkat = assay: Cytotoxicity against human Jurkat cells assessed as reduction in cell viability after 72 hrs by MTT assay; format: functional, cell-based
K562 [22] = assay: Cell cycle arrest in human K562 cells assessed as total cell levels at S phase at IC50 after 72 hrs by propidium iodide staining based flow cytometry (reference value: 36.49%); format: functional
Raji = assay: Cytotoxicity against human Raji cells assessed as reduction in cell viability after 72 hrs by MTT assay; format: functional, cell-based
K562 [23] = assay: Induction of apoptosis in human K562 cells assessed as total early apoptotic cells by Annexin V-FITC/propidium iodide staining based flow cytometry (reference value: 3.07%); format: functional

| SMILES | Activity (K562 [1]) | Activity (K562 [2]) | Activity (K562 [3]) | Activity (K562 [4]) | IC50 (HeLa) | Activity (K562 [5]) | IC50 (MDA-MB-231) | IC50 (A549) | IC50 (HL-60) | Activity (K562 [6]) | IC50 (MCF7) | Activity (K562 [8]) | IC50 (MRC5) | Activity (K562 [10]) | Activity (K562 [11]) | Activity (K562 [12]) | Activity (K562 [13]) | Activity (K562 [14]) | IC50 (K562 [15]) | Activity (K562 [16]) | also measured |
| --- | --- | --- | --- | --- | --- | --- | --- | --- | --- | --- | --- | --- | --- | --- | --- | --- | --- | --- | --- | --- | --- |
| COc1ccc(/C=C/C(=O)O[C@H]2C[C@@]3(C=CC(=O)O3)O[C@H]2c2ccccc2)cc1 | 3.23% | 91.77% | 2.44% | 29.4% | 9.94 µM | 2.89% | 2.69 µM | 0.45 µM | 2.25 µM | 95.84% | 3.25 µM | 2.34% | > 100 µM | 47.26% | inactive | 42.31% | 0.29% | Active | 1.02 µM | 1.42% | Activity (K562 [7]): Active; Activity (K562 [9]): Active; Activity (K562 [17]): 18.76%; Activity (K562 [18]): 1.6%; Activity (K562 [19]): 0.28%; Activity (K562 [20]): 2.36%; Activity (K562 [21]): 20.11%; IC50 (Jurkat): 2.54 µM; Activity (K562 [22]): 26.32%; IC50 (Raji): 3.05 µM; Activity (K562 [23]): 1.36% |
| O=C1C=C[C@@]2(C[C@H](OC(=O)/C=C/c3ccc([N+](=O)[O-])cc3)[C@H](c3ccccc3)O2)O1 | 40.08% | 11.93% | 2.29% | 22.7% | 24.8 µM | 33.19% | 1.25 µM | 0.85 µM | 4.36 µM | 26.49% | 4.31 µM | 1.03% | > 100 µM | 30.15% | inactive | 24.92% | 1.62% | Active | 2.22 µM | 69.6% | Activity (K562 [7]): Active; Activity (K562 [9]): Active; Activity (K562 [17]): 6.42%; Activity (K562 [18]): 1.76%; Activity (K562 [19]): 0.73%; Activity (K562 [20]): 70.03%; Activity (K562 [21]): 7.07%; IC50 (Jurkat): 4.03 µM; Activity (K562 [22]): 18.76%; IC50 (Raji): 1.64 µM; Activity (K562 [23]): 31.35% |
| O=C1C=C[C@]2(C[C@H](O)[C@H](c3ccccc3)O2)O1 | 1.09% | 74.8% | 1.25% | 17.17% | 35.4 µM | 0.6% | 45.1 µM | 35.2 µM | 6.11 µM | 87.3% | 11 µM | 1.07% | > 100 µM | 15.18% | Active | 11.56% | 8.1% | Active | 1.21 µM | 3.35% | Activity (K562 [17]): 51.44%; Activity (K562 [18]): 2.84%; Activity (K562 [19]): 6.94%; Activity (K562 [20]): 7.78%; Activity (K562 [21]): 66.56%; IC50 (Jurkat): 1.01 µM; Activity (K562 [22]): 13.07%; IC50 (Raji): 8.84 µM; Activity (K562 [23]): 2.87% |
| O=C1C=C[C@]2(C[C@H](OC(=O)/C=C/c3ccccc3)[C@@H](c3ccccc3)O2)O1 | 28.63% | 3.9% | 0.09% | 31.55% | 1.15 µM | 25.37% | 5.45 µM | 14.6 µM | 10 µM | 15.88% | 1.65 µM | 0.05% | > 100 µM | 16.04% | Active | 14.21% | 4.92% | Active | 20.7 µM | 79.11% | Activity (K562 [17]): 21.08%; Activity (K562 [18]): 4.06%; Activity (K562 [19]): 3.27%; Activity (K562 [20]): 83.35%; Activity (K562 [21]): 23.78%; IC50 (Jurkat): 0.21 µM; Activity (K562 [22]): 28.7%; IC50 (Raji): 6.68 µM; Activity (K562 [23]): 59.12% |
| O=C1C=C[C@@]2(C[C@H](O)[C@H](c3ccccc3)O2)O1 | 1.1% | 20.34% | 4.62% | 52.34% | 4.61 µM | 0.87% | > 100 µM | 31.4 µM | 0.19 µM | 81.75% | 1.97 µM | 1.15% | > 100 µM | 28.98% | Active | 15.11% | 7.48% | Active | 0.54 µM | 6.15% | Activity (K562 [17]): 13.99%; Activity (K562 [18]): 0.67%; Activity (K562 [19]): 1.86%; Activity (K562 [20]): 10.05%; Activity (K562 [21]): 17.58%; IC50 (Jurkat): 0.96 µM; Activity (K562 [22]): 50.77%; IC50 (Raji): 2.69 µM; Activity (K562 [23]): 1.53% |
| O=C1C=C[C@]2(C[C@H](OC(=O)/C=C/c3ccc([N+](=O)[O-])cc3)[C@H](c3ccccc3)O2)O1 | 20.43% | 2.81% | 3.37% | 29.17% | 11.5 µM | 18.7% | 4.48 µM | 3.12 µM | 4.32 µM | 13.94% | 7.55 µM | 0.68% | > 100 µM | 30.42% | Active | 27.84% | 3.87% | Active | 14.3 µM | 78.82% | Activity (K562 [17]): 18.29%; Activity (K562 [18]): 0.64%; Activity (K562 [19]): 0.78%; Activity (K562 [20]): 81.97%; Activity (K562 [21]): 19.98%; IC50 (Jurkat): 10.2 µM; Activity (K562 [22]): 27.16%; IC50 (Raji): 11.8 µM; Activity (K562 [23]): 15.89% |
| O=C1C=C[C@]2(C[C@H](OC(=O)/C=C/c3ccc(F)cc3)[C@H](c3ccccc3)O2)O1 | 14.87% | 2.45% | 0.36% | 37.11% | 12 µM | 4.05% | 1.02 µM | 1.21 µM | 12 µM | 13.78% | 15.6 µM | 0.23% | > 100 µM | 23.2% | Active | 19.29% | 2.62% | Active | 9.05 µM | 83.24% | Activity (K562 [17]): 29.05%; Activity (K562 [18]): 3.78%; Activity (K562 [19]): 1.7%; Activity (K562 [20]): 85.69%; Activity (K562 [21]): 24.82%; IC50 (Jurkat): 15.4 µM; Activity (K562 [22]): 31.52%; IC50 (Raji): 17.3 µM; Activity (K562 [23]): 60.46% |
